Reference: ChEMBL document CHEMBL4118202, “Chiral analogues of (+)-cyclazosin as potent α1B-adrenoceptor selective antagonist” (Bioorg Med Chem, 2018)

Legend:
[1] = molecular target: T1, Alpha-1D adrenergic receptor (Rattus norvegicus) (UniProt P23944); assay: Antagonist activity at alpha1D adrenergic receptor in Wistar rat thoracic aorta assessed as inhibition of noradrenaline-induced contraction measured after 30 mins in presence of cocaine hydrochloride and beta-adrenoceptor blocker propranolol hydrochloride; type: functional
T1 sequence (whole entry): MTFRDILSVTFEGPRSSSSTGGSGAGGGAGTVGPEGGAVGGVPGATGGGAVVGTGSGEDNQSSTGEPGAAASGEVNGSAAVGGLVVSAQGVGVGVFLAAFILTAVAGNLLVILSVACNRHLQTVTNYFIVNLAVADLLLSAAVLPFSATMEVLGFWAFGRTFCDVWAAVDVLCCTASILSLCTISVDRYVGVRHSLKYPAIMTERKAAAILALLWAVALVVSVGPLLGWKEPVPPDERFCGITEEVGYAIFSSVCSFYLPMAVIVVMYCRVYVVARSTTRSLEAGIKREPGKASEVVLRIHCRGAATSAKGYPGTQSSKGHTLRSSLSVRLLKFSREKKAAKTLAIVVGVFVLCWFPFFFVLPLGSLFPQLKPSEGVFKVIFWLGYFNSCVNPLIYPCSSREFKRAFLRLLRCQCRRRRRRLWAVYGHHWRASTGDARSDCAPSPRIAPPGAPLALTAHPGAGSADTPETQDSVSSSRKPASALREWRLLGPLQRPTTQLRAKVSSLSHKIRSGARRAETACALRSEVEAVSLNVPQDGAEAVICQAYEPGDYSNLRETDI
Summary of the method: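 Helical thoracic aorta strips, endothelium removed (checked by loss of acetylcholine relaxation), in Krebs at 1 g, equilibrated ≥2 h. Isometric cumulative noradrenaline curves at 1 h intervals; the second served as control, the third followed 30 min antagonist.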

[2] = molecular target: T2, Alpha-1B adrenergic receptor (Homo sapiens, UniProt P35368); assay: Binding affinity to alpha1B adrenergic receptor (unknown origin)
T2 sequence (P35368 whole entry): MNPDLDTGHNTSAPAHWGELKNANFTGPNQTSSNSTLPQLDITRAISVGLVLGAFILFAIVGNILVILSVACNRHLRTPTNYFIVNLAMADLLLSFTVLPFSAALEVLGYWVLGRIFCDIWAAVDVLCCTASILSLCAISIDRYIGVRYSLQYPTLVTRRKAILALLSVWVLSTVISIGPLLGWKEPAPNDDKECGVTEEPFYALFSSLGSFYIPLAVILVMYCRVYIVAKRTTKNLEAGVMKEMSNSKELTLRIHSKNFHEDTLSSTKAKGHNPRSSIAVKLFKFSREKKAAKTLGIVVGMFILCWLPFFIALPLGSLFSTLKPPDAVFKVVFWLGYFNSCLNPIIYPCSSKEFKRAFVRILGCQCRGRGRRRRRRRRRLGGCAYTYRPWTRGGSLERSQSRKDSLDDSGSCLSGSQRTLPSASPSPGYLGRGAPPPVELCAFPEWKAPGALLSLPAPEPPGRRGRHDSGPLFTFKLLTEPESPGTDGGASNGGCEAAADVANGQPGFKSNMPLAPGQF

[3] = molecular target: T3, Alpha-1A adrenergic receptor (Homo sapiens, UniProt P35348); assay: Binding affinity to alpha1A adrenergic receptor (unknown origin)
T3 sequence (P35348 whole entry): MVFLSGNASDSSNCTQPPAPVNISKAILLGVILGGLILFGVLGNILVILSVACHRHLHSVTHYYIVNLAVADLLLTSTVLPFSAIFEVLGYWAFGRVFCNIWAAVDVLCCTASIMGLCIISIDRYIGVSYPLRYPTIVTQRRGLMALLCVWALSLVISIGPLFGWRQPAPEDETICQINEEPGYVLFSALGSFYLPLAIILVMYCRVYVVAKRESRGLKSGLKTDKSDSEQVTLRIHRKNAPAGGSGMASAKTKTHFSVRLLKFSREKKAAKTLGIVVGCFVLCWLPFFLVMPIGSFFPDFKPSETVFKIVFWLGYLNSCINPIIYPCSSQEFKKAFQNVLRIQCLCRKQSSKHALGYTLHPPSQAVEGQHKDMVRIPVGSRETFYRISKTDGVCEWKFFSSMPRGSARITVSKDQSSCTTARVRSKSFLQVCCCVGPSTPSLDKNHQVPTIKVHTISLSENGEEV

[4] = organism: Homo sapiens; assay: Selectivity ratio of compound effect for alpha1B adrenergic receptor (unknown origin) to compound effect for alpha1D adrenergic receptor (unknown origin)
[5] = organism: Homo sapiens; assay: Selectivity ratio of compound effect for alpha1D adrenergic receptor (unknown origin) to compound effect for alpha1A adrenergic receptor (unknown origin)
[6] = organism: Homo sapiens; assay: Selectivity ratio of compound effect for alpha1B adrenergic receptor (unknown origin) to compound effect for alpha1A adrenergic receptor (unknown origin)
[7] = molecular target: T4, Alpha-1D adrenergic receptor (Homo sapiens, UniProt P25100); assay: Binding affinity to alpha1D adrenergic receptor (unknown origin)
T4 sequence (P25100 whole entry): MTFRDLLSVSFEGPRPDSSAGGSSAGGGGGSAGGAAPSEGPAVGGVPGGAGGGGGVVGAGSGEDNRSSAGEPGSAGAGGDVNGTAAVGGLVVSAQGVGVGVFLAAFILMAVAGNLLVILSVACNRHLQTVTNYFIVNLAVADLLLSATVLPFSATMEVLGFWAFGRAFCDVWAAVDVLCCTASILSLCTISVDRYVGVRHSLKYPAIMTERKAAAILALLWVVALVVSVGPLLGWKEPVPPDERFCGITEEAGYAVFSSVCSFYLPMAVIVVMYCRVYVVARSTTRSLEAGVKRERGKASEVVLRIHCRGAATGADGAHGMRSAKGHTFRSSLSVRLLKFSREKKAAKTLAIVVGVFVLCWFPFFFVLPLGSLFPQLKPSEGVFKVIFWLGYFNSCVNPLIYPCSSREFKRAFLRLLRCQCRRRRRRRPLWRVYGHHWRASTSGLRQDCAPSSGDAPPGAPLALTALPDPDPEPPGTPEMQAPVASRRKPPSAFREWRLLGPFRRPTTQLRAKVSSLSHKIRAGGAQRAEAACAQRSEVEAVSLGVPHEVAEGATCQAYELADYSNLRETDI

| SMILES | pKb [1] | Ki [2] [nM] | Ki [3] [nM] | Selectivity ratio [4] | Selectivity ratio [5] | Selectivity ratio [6] | Ki [7] [nM] |
| --- | --- | --- | --- | --- | --- | --- | --- |
| CCCN(CCC)c1nc(N2CCN(C(=O)c3ccco3)[C@H]3CCCC[C@H]32)nc2cc(OC)c(OC)cc12 | 6.22 |  |  |  |  |  |  |
| COc1cc2nc(N3CCN(C(=O)C4COc5ccccc5O4)[C@H]4CCCC[C@H]43)nc(N)c2cc1OC (single isomer, unassigned; (-)) [CYCLODOXAZOSIN] | 7.1 | 1.41 | 3.39 | 3 | 1 | 2 | 3.89 |
